Assay: MAD study: safety and tolerability
Type: in vivo, human
Settings: for Abdominal pain TEAE, events / Abdominal pain TEAE, participants / Alanine aminotransferase increased TEAE, events / Alanine aminotransferase increased TEAE, participants / Any event TEAE, events / Any event TEAE, participants / Constipation TEAE, events / Constipation TEAE, participants / Diarrhea TEAE, events / Diarrhea TEAE, participants / Dry skin TEAE, events / Dry skin TEAE, participants / Dysgeusia TEAE, events / Dysgeusia TEAE, participants / Gastrointestinal disorders TEAE, events / Gastrointestinal disorders TEAE, participants / General disorders and administration site conditions TEAE, events / General disorders and administration site conditions TEAE, participants / Headache TEAE, events / Headache TEAE, participants / Injury, poisoning, and procedural complications TEAE, events / Injury, poisoning, and procedural complications TEAE, participants / Investigations TEAE, events / Investigations TEAE, participants / Medical device site reaction TEAE, events / Medical device site reaction TEAE, participants / Musculoskeletal and connective tissue disorders TEAE, events / Musculoskeletal and connective tissue disorders TEAE, participants / Nasal dryness TEAE, events / Nasal dryness TEAE, participants / Neck pain TEAE, events / Neck pain TEAE, participants / Nervous system disorders TEAE, events / Nervous system disorders TEAE, participants / Oropharyngeal pain TEAE, events / Oropharyngeal pain TEAE, participants / Reproductive system and breast disorders TEAE, events / Reproductive system and breast disorders TEAE, participants / Respiratory, thoracic, and mediastinal disorders TEAE, events / Respiratory, thoracic, and mediastinal disorders TEAE, participants / Skin and subcutaneous tissue disorders TEAE, events / Skin and subcutaneous tissue disorders TEAE, participants / Sneezing TEAE, events / Sneezing TEAE, participants / Testicular mass TEAE, events / Testicular mass TEAE, participants / Wound TEAE, events / Wound TEAE, participants: N = 8
Summary of the method: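 Healthy males aged 18–55 with BMI 18–30 kg/m² were followed through dosing and a 6–8-day follow-up. Checks: physical examination, clinical laboratory tests, vital signs and 12-lead ECG, with adverse events coded in MedDRA. Events of special interest: ALT ≥2×ULN, QTcF ≥500 ms, Grade ≥2 photosensitivity, symptomatic overdose. Treatment-emergent events were summarised descriptively by organ class, preferred term and dose level for all exposed participants.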

CN1C(=O)c2cccc(OC(F)F)c2[C@H]2C[C@@H]1c1nc3ccc(-c4cnc(C5(N)CCC5)nc4)cc3n12 [Balinatunfib]
Grade ≥ 3 TEAE, treatment-emergent SAEs, TEAEs leading to discontinuation (MAD): No participants | Abdominal pain TEAE, events (MAD 100 mg BID): 0 | Abdominal pain TEAE, participants (MAD 100 mg BID): 0 n (%) | Alanine aminotransferase increased TEAE, events (MAD 100 mg BID): 0 | Alanine aminotransferase increased TEAE, participants (MAD 100 mg BID): 0 n (%) | Any event TEAE, events (MAD 100 mg BID): 3 | Any event TEAE, participants (MAD 100 mg BID): 2 (25.0) n (%) | Constipation TEAE, events (MAD 100 mg BID): 0 | Constipation TEAE, participants (MAD 100 mg BID): 0 n (%) | Diarrhea TEAE, events (MAD 100 mg BID): 0 | Diarrhea TEAE, participants (MAD 100 mg BID): 0 n (%) | Dry skin TEAE, events (MAD 100 mg BID): 0 | Dry skin TEAE, participants (MAD 100 mg BID): 0 n (%) | Dysgeusia TEAE, events (MAD 100 mg BID): 0 | Dysgeusia TEAE, participants (MAD 100 mg BID): 0 n (%) | Gastrointestinal disorders TEAE, events (MAD 100 mg BID): 0 | Gastrointestinal disorders TEAE, participants (MAD 100 mg BID): 0 n (%) | General disorders and administration site conditions TEAE, events (MAD 100 mg BID): 0 | General disorders and administration site conditions TEAE, participants (MAD 100 mg BID): 0 n (%) | Headache TEAE, events (MAD 100 mg BID): 0 | Headache TEAE, participants (MAD 100 mg BID): 0 n (%) | Injury, poisoning, and procedural complications TEAE, events (MAD 100 mg BID): 0 | Injury, poisoning, and procedural complications TEAE, participants (MAD 100 mg BID): 0 n (%) | Investigations TEAE, events (MAD 100 mg BID): 0 | Investigations TEAE, participants (MAD 100 mg BID): 0 n (%) | Medical device site reaction TEAE, events (MAD 100 mg BID): 0 | Medical device site reaction TEAE, participants (MAD 100 mg BID): 0 n (%) | Musculoskeletal and connective tissue disorders TEAE, events (MAD 100 mg BID): 0 | Musculoskeletal and connective tissue disorders TEAE, participants (MAD 100 mg BID): 0 n (%) | Nasal dryness TEAE, events (MAD 100 mg BID): 0 | Nasal dryness TEAE, participants (MAD 100 mg BID): 0 n (%) | Neck pain TEAE, events (MAD 100 mg BID): 0 | Neck pain TEAE, participants (MAD 100 mg BID): 0 n (%) | Nervous system disorders TEAE, events (MAD 100 mg BID): 0 | Nervous system disorders TEAE, participants (MAD 100 mg BID): 0 n (%) | Oropharyngeal pain TEAE, events (MAD 100 mg BID): 1 | Oropharyngeal pain TEAE, participants (MAD 100 mg BID): 1 (12.5) n (%) | Reproductive system and breast disorders TEAE, events (MAD 100 mg BID): 1 | Reproductive system and breast disorders TEAE, participants (MAD 100 mg BID): 1 (12.5) n (%) | Respiratory, thoracic, and mediastinal disorders TEAE, events (MAD 100 mg BID): 2 | Respiratory, thoracic, and mediastinal disorders TEAE, participants (MAD 100 mg BID): 2 (25.0) n (%) | Skin and subcutaneous tissue disorders TEAE, events (MAD 100 mg BID): 0 | Skin and subcutaneous tissue disorders TEAE, participants (MAD 100 mg BID): 0 n (%) | Sneezing TEAE, events (MAD 100 mg BID): 1 | Sneezing TEAE, participants (MAD 100 mg BID): 1 (12.5) n (%) | Testicular mass TEAE, events (MAD 100 mg BID): 1 | Testicular mass TEAE, participants (MAD 100 mg BID): 1 (12.5) n (%) | Wound TEAE, events (MAD 100 mg BID): 0 | Wound TEAE, participants (MAD 100 mg BID): 0 n (%) | Abdominal pain TEAE, events (MAD 100 mg QD): 1 | Abdominal pain TEAE, participants (MAD 100 mg QD): 1 (12.5) n (%) | Alanine aminotransferase increased TEAE, events (MAD 100 mg QD): 3 | Alanine aminotransferase increased TEAE, participants (MAD 100 mg QD): 3 (37.5) n (%) | Any event TEAE, events (MAD 100 mg QD): 9 | Any event TEAE, participants (MAD 100 mg QD): 4 (50.0) n (%) | Constipation TEAE, events (MAD 100 mg QD): 0 | Constipation TEAE, participants (MAD 100 mg QD): 0 n (%) | Diarrhea TEAE, events (MAD 100 mg QD): 2 | Diarrhea TEAE, participants (MAD 100 mg QD): 2 (25.0) n (%) | Dry skin TEAE, events (MAD 100 mg QD): 0 | Dry skin TEAE, participants (MAD 100 mg QD): 0 n (%) | Dysgeusia TEAE, events (MAD 100 mg QD): 0 | Dysgeusia TEAE, participants (MAD 100 mg QD): 0 n (%) | Gastrointestinal disorders TEAE, events (MAD 100 mg QD): 3 | Gastrointestinal disorders TEAE, participants (MAD 100 mg QD): 2 (25.0) n (%) | General disorders and administration site conditions TEAE, events (MAD 100 mg QD): 0 | General disorders and administration site conditions TEAE, participants (MAD 100 mg QD): 0 n (%) | Headache TEAE, events (MAD 100 mg QD): 1 | Headache TEAE, participants (MAD 100 mg QD): 1 (12.5) n (%) | Injury, poisoning, and procedural complications TEAE, events (MAD 100 mg QD): 1 | Injury, poisoning, and procedural complications TEAE, participants (MAD 100 mg QD): 1 (12.5) n (%) | Investigations TEAE, events (MAD 100 mg QD): 3 | Investigations TEAE, participants (MAD 100 mg QD): 3 (37.5) n (%) | Medical device site reaction TEAE, events (MAD 100 mg QD): 0 | Medical device site reaction TEAE, participants (MAD 100 mg QD): 0 n (%) | Musculoskeletal and connective tissue disorders TEAE, events (MAD 100 mg QD): 1 | Musculoskeletal and connective tissue disorders TEAE, participants (MAD 100 mg QD): 1 (12.5) n (%) | Nasal dryness TEAE, events (MAD 100 mg QD): 0 | Nasal dryness TEAE, participants (MAD 100 mg QD): 0 n (%) | Neck pain TEAE, events (MAD 100 mg QD): 1 | Neck pain TEAE, participants (MAD 100 mg QD): 1 (12.5) n (%) | Nervous system disorders TEAE, events (MAD 100 mg QD): 1 | Nervous system disorders TEAE, participants (MAD 100 mg QD): 1 (12.5) n (%) | Oropharyngeal pain TEAE, events (MAD 100 mg QD): 0 | Oropharyngeal pain TEAE, participants (MAD 100 mg QD): 0 n (%) | Reproductive system and breast disorders TEAE, events (MAD 100 mg QD): 0 | Reproductive system and breast disorders TEAE, participants (MAD 100 mg QD): 0 n (%) | Respiratory, thoracic, and mediastinal disorders TEAE, events (MAD 100 mg QD): 0 | Respiratory, thoracic, and mediastinal disorders TEAE, participants (MAD 100 mg QD): 0 n (%) | Skin and subcutaneous tissue disorders TEAE, events (MAD 100 mg QD): 0 | Skin and subcutaneous tissue disorders TEAE, participants (MAD 100 mg QD): 0 n (%) | Sneezing TEAE, events (MAD 100 mg QD): 0 | Sneezing TEAE, participants (MAD 100 mg QD): 0 n (%) | Testicular mass TEAE, events (MAD 100 mg QD): 0 | Testicular mass TEAE, participants (MAD 100 mg QD): 0 n (%) | Wound TEAE, events (MAD 100 mg QD): 1 | Wound TEAE, participants (MAD 100 mg QD): 1 (12.5) n (%) | Abdominal pain TEAE, events (MAD 200 mg BID): 0 | Abdominal pain TEAE, participants (MAD 200 mg BID): 0 n (%)
